Laboratory results as given in the RNAGym collection of RNA variant scans (doi:10.1126/science.aae0568).
Fewer inactive variants are shown than the library holds.

B1: tRNA (parent)
chain: GUUCCGUUGGCGUAAUGGUAACGCGUCUCCCUCCUAAGGAGAAGACUGCGGGUUCGAGUCCCGUACGGAACG

Variants of: B1
Test: yeast fitness relative to wild type (ratio to wild type); higher = fitter; tRNA-Arg(CCU), competitive growth, 37 C, YPD
Method in brief: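 Variants of the tRNA-Arg(CCU) gene were chemically synthesised with a 3% per-site mutation rate across 69 sites and placed at the native genomic locus in Saccharomyces cerevisiae. Six parallel replicates of the pooled strains were competed in YPD at 37°C for 24 hours, and gene amplicons from the start and end populations were read by 100-nucleotide paired-end sequencing. Darwinian fitness relative to wild type was derived from changes in genotype frequencies. Genotypes required ≥ 100 starting reads, and estimates < 0.5 were set to 0.5.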
With C29U G41C G56A C60G C62G the yeast fitness was ≤ 0.5. C30G G39C U59C G63C showed a yeast fitness of 0.558. With C30G A40G C49U the yeast fitness was ≤ 0.5. Variant C30A U47C has a yeast fitness of 0.775. Work on C30A G41A U47C yielded a yeast fitness of 0.559. With C30G A65G the yeast fitness was 0.639. In the case of C30U C31G A36C, the yeast fitness is reported as ≤ 0.5. Variant C30U A40G C49U has a yeast fitness of 0.632. With C30U A45C G48A G58A G67U the yeast fitness was ≤ 0.5. In the case of C29U U35A C61G, the yeast fitness is reported as ≤ 0.5. With C30U A36C A37G U47C the yeast fitness was ≤ 0.5. For C30G U35A A65C, the yeast fitness was ≤ 0.5. For C30G A42G A45G, the yeast fitness was ≤ 0.5. In the case of C30A C61A A69C, the yeast fitness is reported as 0.609. With C30A A37G A57G the yeast fitness was ≤ 0.5. C29U U32G A43U G44C C61U gave a yeast fitness of 0.509. With C29U G68A A69C the yeast fitness was ≤ 0.5. In the case of C30A U35A C61G, the yeast fitness is reported as ≤ 0.5. With C30U A43U U54A the yeast fitness was 0.541. Work on C30G C31G G38C C46G A69C yielded a yeast fitness of 0.572. For C30U A57U, the yeast fitness was 0.863. Work on C30U C33G A65C yielded a yeast fitness of 0.577. With C30A A36G G67C the yeast fitness was 0.537. For C30U A42C G48C U64C, the yeast fitness was ≤ 0.5. For C30G C49G, the yeast fitness was 0.635. Variant C30A A36G A65G has a yeast fitness of 0.648. With C30G C33U C49U the yeast fitness was 0.556. In the case of C30A G51C C55A C66U, the yeast fitness is reported as ≤ 0.5. With C29U G52C the yeast fitness was 0.579. In the case of C30U C49G, the yeast fitness is reported as 0.718. In the case of C30U C49A, the yeast fitness is reported as 0.547. For C30A G50A A65C, the yeast fitness was 0.628. Variant C30A A43U C66U has a yeast fitness of 0.75. For C30U C34G G38C A65C, the yeast fitness was 0.537. With C30A C31U A45C the yeast fitness was 0.663. With C29U U35C C62U A70U the yeast fitness was ≤ 0.5. C30U A45U showed a yeast fitness of 0.955. C29U G58C A65G showed a yeast fitness of 0.61. For C30G C33G C34U A42U A65C, the yeast fitness was ≤ 0.5. In the case of C30U A42C G48C A65C, the yeast fitness is reported as ≤ 0.5. For C30U C31G A57U, the yeast fitness was ≤ 0.5. Work on C30G C33U G58C U64A yielded a yeast fitness of 0.56. In the case of C30G A57U C66U A70U, the yeast fitness is reported as ≤ 0.5. C30G C33G A70U showed a yeast fitness of 0.532. In the case of C30A G44A A45U C62U, the yeast fitness is reported as ≤ 0.5. With C30U C33A G39A the yeast fitness was ≤ 0.5. C30A C31U A36G showed a yeast fitness of 0.587. For C29U U32C G51C, the yeast fitness was ≤ 0.5. Work on C30G G68C yielded a yeast fitness of 0.691. Work on C30G G68A yielded a yeast fitness of 0.698. In the case of C30G G68U, the yeast fitness is reported as 0.64. In the case of C30U C61G A65C, the yeast fitness is reported as ≤ 0.5. For C29U G38C C55U G67C, the yeast fitness was ≤ 0.5. In the case of C30U C46U G50A A69G, the yeast fitness is reported as 0.605. For C30A A36U A42G C60U A69C, the yeast fitness was ≤ 0.5. For C29U U35C A42U C61U C66A, the yeast fitness was ≤ 0.5. With C30G U47C the yeast fitness was 0.701. In the case of C30A G38C C61A, the yeast fitness is reported as 0.51. In the case of C30G U47A G68A, the yeast fitness is reported as ≤ 0.5. C30G G58A A69U showed a yeast fitness of 0.535. With C30U A42U A43C A70C the yeast fitness was ≤ 0.5. In the case of C29U G48A G56C C61U, the yeast fitness is reported as ≤ 0.5. With C30A U47C G67U the yeast fitness was ≤ 0.5. Work on C30A A36C C46G yielded a yeast fitness of 0.532. Work on C30G U64A yielded a yeast fitness of 0.784. Variant C30G G48A has a yeast fitness of 0.633. In the case of C30G G48C, the yeast fitness is reported as 0.624. For C29U G63A A70U, the yeast fitness was 0.6. In the case of C30A A40C C46U C60U C66U, the yeast fitness is reported as ≤ 0.5. C30U A43C G67U showed a yeast fitness of 0.571. For C30U A65U C66G, the yeast fitness was ≤ 0.5. In the case of C30G U35A C62U, the yeast fitness is reported as ≤ 0.5. C29U G44C A57U gave a yeast fitness of 0.635. In the case of C30G G58C G63C, the yeast fitness is reported as ≤ 0.5. With C29U U32C U35G A70U the yeast fitness was ≤ 0.5. With C30G C33U A45U the yeast fitness was 0.57. C30U A36C A65C showed a yeast fitness of 0.615. With C29U U35A G38C A45U U59C the yeast fitness was ≤ 0.5. C30A A45G U53A showed a yeast fitness of 1.1. With C30G A43C C60G C66U the yeast fitness was ≤ 0.5. With C29U G48C A65U the yeast fitness was ≤ 0.5. For C30A U53C, the yeast fitness was 0.82. For C30U C60G, the yeast fitness was 0.661. C30U C60U showed a yeast fitness of 0.734. Work on C30U C60A yielded a yeast fitness of 0.593. For C30A A37U A40U C49U, the yeast fitness was ≤ 0.5. In the case of C30U C31G A65C, the yeast fitness is reported as 0.821. In the case of C30G U32A A40U A42C A65C, the yeast fitness is reported as ≤ 0.5. C30A gave a yeast fitness of 0.998. For C30G, the yeast fitness was 0.68. C30U gave a yeast fitness of 1.01. With C29U G67U A69U the yeast fitness was ≤ 0.5. With C30G C55G U59A U64G the yeast fitness was ≤ 0.5. Work on C30G G67U yielded a yeast fitness of 0.589. C30G G67A gave a yeast fitness of 0.619. C30A C49U G67U gave a yeast fitness of 0.608. C29U U32C gave a yeast fitness of 0.981. In the case of C30A G44A A45C A70U, the yeast fitness is reported as ≤ 0.5. With C29U G44C C60A the yeast fitness was ≤ 0.5. For C30A C62U G63A, the yeast fitness was ≤ 0.5. C30U C31U A57G gave a yeast fitness of 0.75. With C30G U32A C66U the yeast fitness was ≤ 0.5. Work on C30G C60U yielded a yeast fitness of 0.552. Work on C30G C60G yielded a yeast fitness of 0.521. With C30G C60A the yeast fitness was 0.739. Variant C30G C62G has a yeast fitness of 0.551. In the case of C30G C62A, the yeast fitness is reported as 0.61. In the case of C30G U64A A70C, the yeast fitness is reported as ≤ 0.5. C30G A43C C62U gave a yeast fitness of 0.533. With C30A G38A G52A C55A A65C the yeast fitness was ≤ 0.5. C30U A43C showed a yeast fitness of 1.04. In the case of C30U A43U, the yeast fitness is reported as 1.03. With C30G C46G G52C G68C the yeast fitness was ≤ 0.5. For C30A C61U A65U, the yeast fitness was ≤ 0.5. In the case of C30G A57G G63A, the yeast fitness is reported as ≤ 0.5. In the case of C30A G56U A65G, the yeast fitness is reported as ≤ 0.5. For C30G G44A G63A, the yeast fitness was ≤ 0.5. With C30U A45G G48C G58C U59A the yeast fitness was 0.548. For C30A C46U G52A C55U, the yeast fitness was ≤ 0.5. For C30G C46A U47G C49A G52A G58C C61U U64G A65G, the yeast fitness was ≤ 0.5. With C30A C31A C60U C62G the yeast fitness was ≤ 0.5. Work on C30U C61U yielded a yeast fitness of 0.826. With C30U C61G the yeast fitness was 0.671. For C30A A40G U59G A70C, the yeast fitness was ≤ 0.5. In the case of C30A A69C, the yeast fitness is reported as 1.03. Work on C30A A69G yielded a yeast fitness of 0.915. For C30U C31G G39C C55A C62U A70U, the yeast fitness was ≤ 0.5. Work on C30U C49U G52A yielded a yeast fitness of 0.584. For C30G A36G A57U A65U C66U, the yeast fitness was ≤ 0.5. For C30U C46U A57U, the yeast fitness was 0.515. C30G G51C G56U gave a yeast fitness of 0.628. For C30U A42G A43U U54A, the yeast fitness was ≤ 0.5. C30G C46G showed a yeast fitness of 0.693. C30A G44A showed a yeast fitness of 0.88. Variant C30G A45G G56A has a yeast fitness of 0.526. For C30A A65G, the yeast fitness was 1.02. For C30A A65U, the yeast fitness was 0.802. Work on C30A A65C yielded a yeast fitness of 0.814. In the case of C30U A70U, the yeast fitness is reported as 0.962. In the case of C30U A70G, the yeast fitness is reported as 0.941. C30U A70C showed a yeast fitness of 0.869. With C30U C31U A40C A65C the yeast fitness was ≤ 0.5. Work on C30A U54A A57C yielded a yeast fitness of 0.548. For C30U A45C G52C, the yeast fitness was 0.568. C30G C55U gave a yeast fitness of 0.622. With C30A A36C G38A the yeast fitness was ≤ 0.5. With C30U A57C G63C the yeast fitness was ≤ 0.5. C30G C61U A70G showed a yeast fitness of 0.603. For C30U C31U A37G A43G, the yeast fitness was ≤ 0.5. Variant C30A A43C has a yeast fitness of 0.884. In the case of C30G A42U G51C, the yeast fitness is reported as ≤ 0.5. In the case of C30G G48A U53C A70U, the yeast fitness is reported as ≤ 0.5. In the case of C30A G51C C62G, the yeast fitness is reported as ≤ 0.5. For C30G A36G A57U, the yeast fitness was ≤ 0.5. In the case of C30A G56A C60G, the yeast fitness is reported as ≤ 0.5. C29U U53A C61U showed a yeast fitness of 0.685. C30A C31G G39C gave a yeast fitness of 0.535. With C30G A43U G48C U64G the yeast fitness was ≤ 0.5. Work on C30G A57U yielded a yeast fitness of 0.609. C30G A57G showed a yeast fitness of 0.616. In the case of C30G C49A U53C, the yeast fitness is reported as 0.563. Work on C30A A37C yielded a yeast fitness of 0.772. Variant C30A G52A has a yeast fitness of 0.813. In the case of C29U G58A A69U, the yeast fitness is reported as 0.754. Work on C30U C46U A70G yielded a yeast fitness of 0.601. Work on C30G A42C yielded a yeast fitness of 0.631. In the case of C30G A42G, the yeast fitness is reported as 0.626.
